Experiment [1] is described as follows: Antioxidant activity assessed as superoxide-scavenging activity by nitrite method. In kind it is functional.
Experiment [2] deals with Xanthine dehydrogenase/oxidase (Homo sapiens, UniProt P47989). As to the kind of experiment: Inhibition of xanthine oxidase assessed as decrease in uric acid production by spectrophotometry. The procedure, abridged:
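Flavonoid at various concentrations with 50 µM xanthine, 0.2 mM hydroxylamine and 0.1 mM EDTA. Stopped with HCl, then uric acid read as absorbance at 290 nm against an enzyme-free blank. IC50 by linear regression.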

Experiment [3] in a line: Prooxidant effect assessed as superoxide production by nitrite method. In kind it is functional. The procedure, abridged:
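Xanthine oxidase (6.25 mU/mL, in 200 mM phosphate buffer pH 7.50) generated superoxide from 50 µM xanthine with 0.2 mM hydroxylamine and 0.1 mM EDTA, plus flavonoid at various concentrations. Incubated 30 min at 37 °C. Superoxide read by the nitrite method: stood 30 min at room temperature, then absorbance at 550 nm. Levels compared with control experiments; IC50 from linear regression.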

Structures are written as SMILES. The source made the active and inactive calls. No cut-off for these calls is given here.

Xanthine dehydrogenase/oxidase, sequence (P47989 whole entry): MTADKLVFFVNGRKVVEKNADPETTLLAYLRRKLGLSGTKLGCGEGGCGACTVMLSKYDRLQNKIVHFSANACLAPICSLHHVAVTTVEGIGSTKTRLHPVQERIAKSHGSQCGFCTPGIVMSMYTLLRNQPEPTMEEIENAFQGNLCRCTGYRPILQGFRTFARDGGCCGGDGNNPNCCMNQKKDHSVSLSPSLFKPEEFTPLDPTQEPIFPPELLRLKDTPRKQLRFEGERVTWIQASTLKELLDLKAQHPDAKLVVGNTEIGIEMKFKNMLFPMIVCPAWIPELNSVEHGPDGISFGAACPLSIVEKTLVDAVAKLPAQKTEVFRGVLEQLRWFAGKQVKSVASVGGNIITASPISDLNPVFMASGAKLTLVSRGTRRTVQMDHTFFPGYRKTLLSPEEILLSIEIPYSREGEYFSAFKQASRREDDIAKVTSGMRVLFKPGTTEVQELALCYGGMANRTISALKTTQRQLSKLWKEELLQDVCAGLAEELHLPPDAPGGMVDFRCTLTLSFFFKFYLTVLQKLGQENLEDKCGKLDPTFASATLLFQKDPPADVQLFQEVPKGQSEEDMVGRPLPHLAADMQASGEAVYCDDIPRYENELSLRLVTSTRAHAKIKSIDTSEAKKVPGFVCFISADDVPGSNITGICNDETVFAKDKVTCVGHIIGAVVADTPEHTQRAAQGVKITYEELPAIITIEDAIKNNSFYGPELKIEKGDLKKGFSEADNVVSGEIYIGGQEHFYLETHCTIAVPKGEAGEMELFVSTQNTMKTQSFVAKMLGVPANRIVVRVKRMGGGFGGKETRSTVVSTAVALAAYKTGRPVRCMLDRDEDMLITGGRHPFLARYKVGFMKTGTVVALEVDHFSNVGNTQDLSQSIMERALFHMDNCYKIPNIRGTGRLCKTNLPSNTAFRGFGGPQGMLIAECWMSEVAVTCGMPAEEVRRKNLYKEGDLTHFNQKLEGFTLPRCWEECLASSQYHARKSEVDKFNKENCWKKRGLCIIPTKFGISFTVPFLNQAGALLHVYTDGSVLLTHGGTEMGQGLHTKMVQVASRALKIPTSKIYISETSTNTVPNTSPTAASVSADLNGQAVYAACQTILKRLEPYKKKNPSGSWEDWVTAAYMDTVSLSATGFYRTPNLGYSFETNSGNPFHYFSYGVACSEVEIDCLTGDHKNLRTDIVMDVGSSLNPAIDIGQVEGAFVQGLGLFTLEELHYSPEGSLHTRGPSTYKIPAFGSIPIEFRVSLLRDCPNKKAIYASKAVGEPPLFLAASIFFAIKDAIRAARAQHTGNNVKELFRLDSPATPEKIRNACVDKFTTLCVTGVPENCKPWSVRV

`Oc1cc(O)c2c(c1)O[C@H](c1ccc(O)c(O)c1)[C@@H](O)C2` [CIANIDANOL]: the IC50 was 1.61 µM in experiment [1] and more than 100 µM in experiment [2].

With `O=C1c2c(O)cc(O)cc2OC(c2ccc(O)c(O)c2)C1O` (racemic) [TAXIFOLIN], the 50% inhibitory concentration (IC50) in experiment [1] is 1.73 µM.

On to `O=c1cc(-c2ccccc2)oc2cc(O)c(O)c(O)c12` [BAICALEIN], for which the IC50 is 2.72 µM in experiment [1] and 2.79 µM in experiment [2].

As to `C[C@@H]1O[C@@H](OC[C@H]2O[C@@H](Oc3c(-c4ccc(O)cc4)oc4cc(O)cc(O)c4c3=O)[C@H](O)[C@@H](O)[C@@H]2O)[C@H](O)[C@H](O)[C@H]1O` [NICOTIFLOROSIDE], the results for the IC50 in experiment [1] and in experiment [2] were 3.4 µM and 14.8 µM, respectively.

Turning to `Oc1ncnc2[nH]ncc12` [ALLOPURINOL], the IC50 in experiment [1] is 0.23 µM.

`COc1cc(-c2cc(=O)c3c(O)cc(O[C@@H]4O[C@H](CO)[C@@H](O)[C@H](O)[C@H]4O[C@@H]4O[C@@H](C)[C@H](O)[C@@H](O)[C@H]4O)cc3o2)ccc1O` [CHRYSOERIOL-7-O-NEOHESPERIDOSIDE]: the IC50 in experiment [1] and in experiment [2] was more than 100 µM each time.

`Oc1cc(O)c2c(c1)O[C@H](c1ccc(O)c(O)c1)[C@H](O)C2` [(-)-EPICATECHIN]: the IC50 in experiment [1] was 1.59 µM; in experiment [2], more than 100 µM.

Turning to `COc1cc2oc(-c3ccc(O[C@@H]4O[C@H](CO)[C@@H](O)[C@H](O)[C@H]4O)cc3)cc(=O)c2c(O)c1OC` [CIRSIMARIN], the IC50 in experiment [1] and in experiment [2] was more than 100 µM throughout.

`COc1ccc(-c2cc(=O)c3c(OC)c(OC)c(OC)c(OC)c3o2)cc1OC` [NOBILETIN]: the IC50 in experiment [1] and in experiment [2] was more than 100 µM throughout.

As for `Oc1cc(O)c2c(c1)O[C@H](c1cc(O)c(O)c(O)c1)[C@H](O)C2` [EPIGALLOCATECHIN], the IC50 in experiment [1] is 0.48 µM; in experiment [2], more than 100 µM.

Consider `COc1ccc(-c2cc(=O)c3c(OC)c(OC)c(OC)c(OC)c3o2)cc1` [TANGERETIN], for which the IC50 in experiment [1] and in experiment [2] was more than 100 µM each time.

With `O=C(/C=C/c1ccc(O)cc1)OC[C@H]1O[C@@H](Oc2c(-c3ccc(O)cc3)oc3cc(O)cc(O)c3c2=O)[C@H](O)[C@@H](O)[C@@H]1O` [TILIROSIDE], the IC50 in experiment [1] and in experiment [2] was more than 100 µM each time.

Regarding `O=c1c(O)c(-c2ccccc2)oc2cc(O)cc(O)c12` [GALANGIN], the IC50 in experiment [1] turned out to be 6.74 µM; in experiment [2], 1.8 µM.

As for `O=C1CC(c2ccc(O)cc2)Oc2ccccc21` (configuration not stated) [4'-HYDROXY-FLAVANONE], the figures for the IC50 in experiment [1] and in experiment [2] were more than 18 µM and more than 30 µM, respectively.

Take `O=c1c(O)c(-c2ccc(O)c(O)c2)oc2cc(O)ccc12` [FISETIN]: the IC50 worked out at 1.84 µM in experiment [1] and 4.33 µM in experiment [2].

As for `O=c1c(O)c(-c2ccccc2)oc2ccccc12` [FLAVONOL], the IC50 in experiment [1] and in experiment [2] was more than 100 µM in each case.

For the compound `O=c1c(O)c(-c2cc(O)c(O)c(O)c2)oc2cc(O)cc(O)c12` [MYRICETIN], the IC50 in experiment [1] turned out to be 0.33 µM; in experiment [2] it was 2.38 µM.

Regarding `C[C@@H]1O[C@@H](O[C@H]2[C@H](Oc3cc(O)c4c(=O)cc(-c5ccc(O)c(O)c5)oc4c3)O[C@H](CO)[C@@H](O)[C@@H]2O)[C@H](O)[C@H](O)[C@H]1O` [LONICERIN], the IC50 in experiment [1] was 2.37 µM; in experiment [2], 11.9 µM.

Take `COc1cc(-c2oc3cc(O)cc(O)c3c(=O)c2O)ccc1O` [ISORHAMNETIN]: the results for the IC50 in experiment [1] and in experiment [2] were 2.75 µM and 2.51 µM, respectively.

Regarding `C[C@@H]1O[C@@H](Oc2c(-c3ccc(O)c(O)c3)oc3cc(O)cc(O)c3c2=O)[C@H](O)[C@H](O)[C@H]1O` [QUERCITRIN], the results for the IC50 in experiment [1] and in experiment [2] were 8.1 µM and more than 100 µM, respectively.

Regarding `O=c1cc(-c2ccccc2)oc2cc(O)ccc12` [7-HYDROXYFLAVONE], in experiment [3], the outcome was Active. Moreover, the results for the IC50 in experiment [1] and in experiment [2] were more than 100 µM and 38 µM, respectively.

For `O=c1cc(-c2ccc(O)c(O)c2)oc2cc(O)cc(O)c12` [LUTEOLIN], the IC50 in experiment [1] was 1.13 µM; in experiment [2] it was 0.55 µM.

Consider `O=c1cc(-c2ccc(O)cc2)oc2cc(O)cc(O)c12` [APIGENIN], for which the IC50 in experiment [1] was determined as 1.33 µM; in experiment [2], 0.7 µM.

Take `O=c1cc(-c2ccccc2)oc2cc(O)cc(O)c12` [CHRYSIN]: the IC50 was 1.87 µM in experiment [1] and 0.84 µM in experiment [2].

Turning to `COc1cc(O)c2c(=O)c(O)c(-c3ccc(OC)c(O)c3)oc2c1` [OMBUINE], the values for the half-inhibitory concentration (IC50) in experiment [1] and in experiment [2] were 2.6 µM and 7.7 µM, respectively.

Regarding `C[C@@H]1O[C@@H](OC[C@H]2O[C@@H](Oc3c(-c4ccc(O)c(O)c4)oc4cc(O)cc(O)c4c3=O)[C@H](O)[C@@H](O)[C@@H]2O)[C@H](O)[C@H](O)[C@H]1O` [RUTIN], the half-maximal inhibitory concentration (IC50) in experiment [2] was found to be 52.2 µM.

Take `O=c1c(O)c(-c2ccc(O)c(O)c2)oc2cc(O)cc(O)c12` [QUERCETIN]: the half-maximal inhibitory concentration (IC50) in experiment [1] came to 1.63 µM.

Turning to `O=c1c(O)c(-c2ccc(O)cc2)oc2cc(O)cc(O)c12` [KAEMPFEROL], the values for the IC50 in experiment [1] and in experiment [2] were 0.84 µM and 1.06 µM, respectively.

With `O=c1c(O)c(-c2ccc(O)cc2O)oc2cc(O)cc(O)c12` [MORIN], the IC50 in experiment [1] worked out at 9.1 µM; in experiment [2] it was 10.1 µM.

In the case of `O=C1C[C@@H](c2ccc(O)cc2)Oc2cc(O)cc(O)c21` [NARINGENIN], the half-inhibitory concentration (IC50) in experiment [1] and in experiment [2] was more than 50 µM in each case.
